# Results taken from ChEMBL document CHEMBL2029233, “Des-acyl ghrelin fragments and analogues promote survival of pancreatic β-cells and human pancreatic islets and prevent diabetes in streptozotocin-treated rats” (2012).
# Calls of active or inactive are those of the source. The calls are words filed in the database; no cut-off is given here. Peptide text beside a SMILES is read from it.
# Columns and labels:
# HIT-T15 [1] = assay: Cytoprotective activity in hamster HIT-T15 cells assessed as inhibition of IFN-gamma/TNFalpha/IL1beta-induced cell death at 1 to 100 nM after 24 hrs by MTT assay relative to control; type: functional, cell-based; details: Mesocricetus auratus
# In short: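 HIT-T15 cells (5×10^3/well) serum-starved 24 h, then 24 h serum-free with IFN-γ 100 ng/mL, TNF-α 200 ng/mL, IL-1β 10 ng/mL plus peptide (1–100 nM). MTT 1 mg/mL ~1 h, formazan dissolved in DMSO, A570. Reported as percent of cytokine control. Mean ± SE of ≥3 experiments in quadruplicate.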
# HIT-T15 [2] = assay: Cytoprotective activity in hamster HIT-T15 cells assessed as inhibition of serum starvation-induced cell death at 1 to 100 nM after 24 hrs by MTT assay relative to control; type: functional, cell-based; details: Mesocricetus auratus
# In short: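 Viability by MTT in HIT-T15 cells seeded at 5×10^3/well, serum-starved 24 h, then 24 h more in serum-free medium with peptide (1–100 nM). MTT 1 mg/mL ~1 h, DMSO solubilization, absorbance 570 nm. Expressed as percent of serum-free control. Mean ± SE, ≥3 experiments in quadruplicate.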
Compound,Activity (HIT-T15 [1]),Activity (HIT-T15 [2])
H-SPEHARVQ-NH2,inactive,inactive
N=C(N)NCCC[C@H](NC(=O)[C@H](CCC(N)=O)NC(=O)[C@H](Cc1cnc[nH]1)NC(=O)[C@@H](N)CCC(=O)O)C(N)=O (H-EHQR-NH2),inactive,
H-SPEHQRAQ-NH2,Active,Active
CC(C)[C@@H](NC(=O)[C@H](CCCNC(=N)N)NC(=O)[C@H](CCC(N)=O)NC(=O)[C@H](Cc1cnc[nH]1)NC(=O)[C@H](CCC(=O)O)NC(=O)[C@@H]1CCCN1C(=O)[C@@H](N)CO)C(=O)N[C@@H](CCC(N)=O)C(N)=O,inactive,inactive
H-SPAHQRVQ-NH2,Active,Active
CC(C)[C@H](NC(=O)[C@H](CCCNC(=N)N)NC(=O)[C@H](CCC(N)=O)NC(=O)[C@H](Cc1cnc[nH]1)NC(=O)[C@@H](CCC(=O)O)NC(=O)[C@@H]1CCCN1C(=O)[C@@H](N)CO)C(=O)N[C@@H](CCC(N)=O)C(N)=O,inactive,inactive
CC(C)[C@@H](NC(=O)[C@H](N)CCC(N)=O)C(=O)N[C@H](CCCNC(=N)N)C(=O)N[C@H](CCC(N)=O)C(=O)N[C@H](Cc1cnc[nH]1)C(=O)N[C@H](CCC(=O)O)C(=O)N1CCC[C@@H]1C(=O)N[C@H](CO)C(N)=O,inactive,inactive
CC(C)[C@H](NC(=O)[C@H](CCCNC(=N)N)NC(=O)[C@H](CCC(N)=O)NC(=O)[C@H](Cc1cnc[nH]1)NC(=O)[C@H](CCC(=O)O)NC(=O)[C@@H]1CCCN1C(=O)[C@@H](N)CO)C(=O)N[C@H](CCC(N)=O)C(N)=O,inactive,inactive
H-APEHQRVQ-NH2,Active,Active
CC(C)[C@H](NC(=O)[C@H](CCCNC(=N)N)NC(=O)[C@H](CCC(N)=O)NC(=O)[C@H](Cc1cnc[nH]1)NC(=O)[C@H](CCC(=O)O)NC(=O)[C@H]1CCCN1C(=O)[C@@H](N)CO)C(=O)N[C@@H](CCC(N)=O)C(N)=O,inactive,inactive
CC(C)[C@H](NC(=O)[C@H](CCCNC(=N)N)NC(=O)[C@H](CCC(N)=O)NC(=O)[C@H](Cc1cnc[nH]1)NC(=O)[C@H](CCC(=O)O)NC(=O)[C@@H]1CCCN1C(=O)[C@H](N)CO)C(=O)N[C@@H](CCC(N)=O)C(N)=O,inactive,inactive
CC(C)[C@H](NC(=O)[C@@H](CCCNC(=N)N)NC(=O)[C@H](CCC(N)=O)NC(=O)[C@H](Cc1cnc[nH]1)NC(=O)[C@H](CCC(=O)O)NC(=O)[C@@H]1CCCN1C(=O)[C@@H](N)CO)C(=O)N[C@@H](CCC(N)=O)C(N)=O,inactive,inactive
CC(C)[C@H](NC(=O)[C@H](CCCNC(=N)N)NC(=O)[C@@H](CCC(N)=O)NC(=O)[C@H](Cc1cnc[nH]1)NC(=O)[C@H](CCC(=O)O)NC(=O)[C@@H]1CCCN1C(=O)[C@@H](N)CO)C(=O)N[C@@H](CCC(N)=O)C(N)=O,inactive,inactive
H-SAEHQRVQ-NH2,Active,Active
H-SPEAQRVQ-NH2,Active,Active
CC(C)[C@H](NC(=O)[C@H](CCCNC(=N)N)NC(=O)[C@H](CCC(N)=O)NC(=O)[C@@H](Cc1cnc[nH]1)NC(=O)[C@H](CCC(=O)O)NC(=O)[C@@H]1CCCN1C(=O)[C@@H](N)CO)C(=O)N[C@@H](CCC(N)=O)C(N)=O,inactive,inactive
CC(C)[C@@H](NC(=O)[C@@H](CCCNC(=N)N)NC(=O)[C@@H](CCC(N)=O)NC(=O)[C@@H](Cc1cnc[nH]1)NC(=O)[C@@H](CCC(=O)O)NC(=O)[C@H]1CCCN1C(=O)[C@H](N)CO)C(=O)N[C@H](CCC(N)=O)C(N)=O,inactive,inactive
H-SPEHQAVQ-NH2,inactive,inactive
N=C(N)NCCC[C@H](NC(=O)[C@H](CCC(N)=O)NC(=O)[C@@H](N)Cc1cnc[nH]1)C(N)=O (H-His-Gln-Arg-NH2),inactive,
